Results: ChEMBL document CHEMBL1125686, “(Benzoylphenyl)piperidines: a new class of immunomodulators” (1991)

Legend:
Type in all cases: functional
Mus musculus [1] = organism: Mus musculus; assay: Maximal proliferation induced in the presence of the mitogen-PWM ( stimulated blastogenesis) in Mice cells at a dose of 10 ug/mL; design: unit not given here
In short: (§1)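 Splenocytes from female DBA/2 mice, 6–9 weeks old; red cells lysed with cold 0.17 M NH₄Cl. Cells plated at 5 × 10⁶ cells/mL in RPMI 1640 with 5% FCS, with compound (5–80 μg/mL range) and Con A, PWM or PHA at a batch-optimized concentration. Cultured 72 h at 37 °C, 5% CO₂, with [³H]thymidine for the final 24 h, read by scintillation. Triplicate wells; mean ± SD of three cultures.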

Mus musculus [2] = assay: Maximal proliferation induced in the presence of the mitogen-Concanavalin A (stimulated blastogenesis) in mice cells dosed at 5 ug/mL; design: unit not given here; in short: as §1
Mus musculus [3] = organism: Mus musculus; assay: Maximal proliferation induced in the presence of the mitogen-PHA ( stimulated blastogenesis) in Mice cells at a dose of 5 ug/mL; design: unit not given here; in short: as §1
Mus musculus [4] = organism: Mus musculus; assay: Proliferation induced by the mitogen alone-PWM (control blastogenesis), in Mice cells at a dose of 10 ug/mL; design: unit not given here; in short: as §1
Mus musculus [5] = organism: Mus musculus; assay: Proliferation induced by the mitogen alone-PHA (control blastogenesis), in Mice cells at a dose of 5 ug/mL; design: unit not given here; in short: as §1
Mus musculus [6] = assay: Proliferation induced by the mitogen alone-Concanavalin A (control blastogenesis), in mice cells dosed at 5 ug/mL; design: unit not given here; in short: as §1
Mus musculus [7] = organism: Mus musculus; assay: Proliferation induced by the mitogen alone-PWM (control blastogenesis), in Mice cells at a dose of 20 ug/mL; in short: as §1
Mus musculus [8] = organism: Mus musculus; assay: Maximal proliferation induced by the test compound in the presence of the mitogen-PWM ( stimulated blastogenesis) in Mice cells at a dose of 20 ug/mL; in short: as §1
Mus musculus [9] = organism: Mus musculus; assay: Maximal proliferation induced in the presence of the mitogen-PWM ( stimulated blastogenesis) in Mice cells at a dose of 80 ug/mL; design: unit not given here; in short: as §1
Mus musculus [10] = organism: Mus musculus; assay: Proliferation induced by the mitogen alone-PWM (control blastogenesis), in Mice cells at a dose of 80 ug/mL; design: unit not given here
In short: (§2)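 Splenocytes from female DBA/2 mice aged 6–9 weeks, red cells lysed with cold 0.17 M NH4Cl, cultured at 5 × 10⁶ cells/mL in RPMI 1640 with 5% FCS. Pokeweed mitogen added at a batch-adjusted optimal level, 72 h at 37 °C, 5% CO2. [³H]thymidine pulse for the final 24 h, then scintillation counting. Triplicates; mean ± SD of three cultures.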

Mus musculus [11] = organism: Mus musculus; assay: Proliferation induced by the mitogen alone-PWM (control blastogenesis), in Mice cells at a dose of 40 ug/mL; design: unit not given here; in short: as §2
Mus musculus [12] = organism: Mus musculus; assay: Maximal proliferation induced in the presence of the mitogen-PWM ( stimulated blastogenesis) in Mice cells at a dose of 40 ug/mL; design: unit not given here; in short: as §1
Mus musculus [13] = assay: […] induction of Thyl+ antigen expression on murine bone marrow cells at the concentration of 2.6 uM(Fraction B).(Control group)
In short: (§3)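 Bone marrow from female C57 BL/6 mice, 5–8 weeks old, separated on a discontinuous BSA gradient. Fraction A (lowest density) and fraction B (next lowest) resuspended at 10⁶ cells/mL in HBSS with 5% BSA. Cells incubated 24 h with one compound concentration, then stained directly with FITC anti-Thy1 and counted by epifluorescence microscopy. % Thy1⁺ cells recorded for treated and control cultures.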

Mus musculus [14] = assay: […] induction of Thyl+ antigen expression on murine bone marrow cells at the concentration of 2.6 uM(Fraction A).(treated); in short: as §3
Mus musculus [15] = assay: […] induction of Thyl+ antigen expression on murine bone marrow cells at the concentration of 2.6 uM(Fraction A).(Control group); in short: as §3
Mus musculus [16] = assay: […] induction of Thyl+ antigen expression on murine bone marrow cells at the concentration of 2.6 uM(Fraction B).(treated); in short: as §3
Mus musculus [17] = organism: Mus musculus; assay: Proliferation induced by the mitogen alone-PHA (control blastogenesis), in Mice cells at a dose of 7.5 ug/mL; in short: as §1
Mus musculus [18] = organism: Mus musculus; assay: Maximal proliferation induced by the test compound in the presence of the mitogen-PHA ( stimulated blastogenesis) in Mice cells at a dose of 7.5 ug/mL; in short: as §1
Mus musculus [19] = assay: […] induction of Thyl+ antigen expression on murine bone marrow cells (Fraction A).(Treated); in short: as §3
Mus musculus [20] = assay: […] induction of Thyl+ antigen expression on murine bone marrow cells (Fraction B).(Control group); in short: as §3
Mus musculus [21] = assay: […] induction of Thyl+ antigen expression on murine bone marrow cells (Fraction B).(Treated); in short: as §3
Mus musculus [22] = assay: […] induction of Thyl+ antigen expression on murine bone marrow cells (Fraction A).(Control group); in short: as §3

Compound	Proliferative response (Mus musculus [1])	Proliferative response (Mus musculus [2])	Proliferative response (Mus musculus [3])	Proliferative response (Mus musculus [4])	Proliferative response (Mus musculus [5])	Proliferative response (Mus musculus [6])	further results
Nc1ccc(N2CCC(Cc3ccccc3)CC2)c(C(=O)c2ccc(Cl)cc2)c1	79.5	308	35.1	108.2	27.4	328	
Cc1cccc(C(=O)c2cc(N)ccc2N2CCC(C)CC2)c1	135.9	414.1	62.4	98.8	47.9	389.9	
CC1CCN(c2ccc(N)cc2C(=O)c2ccccc2Cl)CC1		165.5				150	Proliferative response (Mus musculus [7]): 80; Proliferative response (Mus musculus [8]): 85.8
CC1CCN(c2ccc(N)cc2C(=O)c2ccc(Cl)cc2Cl)CC1	115.9	246.2	46.4	105.5	46.7	280	
COc1ccc(C(=O)c2cc(N)ccc2N2CCC(C)CC2)cc1OC		158.4				137.4	Proliferative response (Mus musculus [9]): 48.8; Proliferative response (Mus musculus [10]): 44.9
CC1CCN(c2ccc(N)cc2C(=O)c2cccc(C(F)(F)F)c2)CC1	79.9	297.7	36	79	34.3	332	
CC1CCN(c2ccc(N)cc2C(=O)c2ccc(Br)cc2)CC1		123.4	11.1		7	118.7	Proliferative response (Mus musculus [11]): 40.5; Proliferative response (Mus musculus [12]): 56.4
CC1CCN(c2ccc(N)cc2C(=O)c2ccc(Cl)c(Cl)c2)CC1		151.5				136.6	Proliferative response (Mus musculus [9]): 64.4; Proliferative response (Mus musculus [10]): 48.4
COc1ccc(C(=O)c2cc(N)ccc2N2CCC(C)CC2)cc1	121.8	363.6	54.3	103.3	36.3	322.1	
Nc1ccc(N2CCCCC2)c(C(=O)c2ccc(Cl)cc2)c1	44.8	21.3		47.7		24.6	
CC1CCN(c2ccc(N)cc2C(=O)c2cccc(Cl)c2)CC1	105	343.8	40.9	102.8	40.2	316	
CC1CCCN(c2ccc(N)cc2C(=O)c2ccc(Cl)cc2)C1 (stereo unspecified)		141.6				124.4	Proliferative response (Mus musculus [9]): 45; Differentiation (Mus musculus [13]): 3.8%; Proliferative response (Mus musculus [10]): 41.3; Differentiation (Mus musculus [14]): 6.7%; Differentiation (Mus musculus [15]): 5%; Differentiation (Mus musculus [16]): 5%
CCC1CCN(c2ccc(N)cc2C(=O)c2ccc(Cl)cc2)CC1	114.6	348	37.4	88.7	30.4	319.5	
COc1ccc(C(=O)c2ccccc2N2CCC(C)CC2)cc1	15.5	165		20.8		127.5	
CNc1ccc(N2CCC(C)CC2)c(C(=O)c2ccc(Cl)cc2)c1	19.5	21.3		20.3		18.2	
CC(C)(C)C1CCN(c2ccc(N)cc2C(=O)c2ccc(Cl)cc2)CC1	137.5	31.9	55	114.8	59.1	30.5	
CC1CCN(c2ccc(Cl)cc2C(=O)c2ccc(Cl)cc2)CC1		68.7				55.6	Proliferative response (Mus musculus [17]): 14.6; Proliferative response (Mus musculus [18]): 8.2
H-CSDAAVDVSSEITVKDLKEKKEVVEEAE-OH [THYMOSIN]							Differentiation (Mus musculus [19]): 21.9%; Differentiation (Mus musculus [20]): 6.3%; Differentiation (Mus musculus [21]): 9.4%; Differentiation (Mus musculus [22]): 10.8%
Cc1ccc(C(=O)c2cc(N)ccc2N2CCC(C)CC2)c(C)c1		250				279.6	Proliferative response (Mus musculus [9]): 61.5; Proliferative response (Mus musculus [10]): 68.8
CC1CCN(c2ccc([N+](=O)[O-])cc2C(=O)c2ccc(Cl)cc2)CC1		93.7				160.9	Proliferative response (Mus musculus [11]): 59.9; Proliferative response (Mus musculus [12]): 42.7
Cc1cc(C(=O)c2cc(N)ccc2N2CCC(C)CC2)cc(C)c1C		206				152.6	Proliferative response (Mus musculus [7]): 84.5; Proliferative response (Mus musculus [8]): 77.1
Nc1ccc(N2CCC(O)CC2)c(C(=O)c2ccc(Cl)cc2)c1	88.7	281.1	52.6	107.9	45	374.8	
CC1CCN(c2ccccc2C(=O)c2ccccc2)CC1	24.7	9		15.1		13.6	
CC1CCN(c2ccc(N)cc2C(=O)c2ccccc2)CC1		167				188.1	Proliferative response (Mus musculus [11]): 48.9; Proliferative response (Mus musculus [12]): 55.7
CC1CCCN(c2ccc(N(C)C)cc2C(=O)c2ccc(Cl)cc2)C1 (stereo unspecified)	18.6	14.9		21.4		17.6	
CC1CCN(c2ccc(N)cc2C(=O)c2ccc(F)cc2)CC1		165.6				268.2	Proliferative response (Mus musculus [9]): 69.9; Proliferative response (Mus musculus [10]): 72.2
CC1CCN(c2ccccc2C(=O)c2ccc(Cl)cc2)CC1		62.7				92.7	Proliferative response (Mus musculus [17]): 17.4; Proliferative response (Mus musculus [18]): 15.5
Cc1ccc(C(=O)c2cc(N)ccc2N2CCC(C)CC2)cc1		283.2				179.7	Proliferative response (Mus musculus [11]): 53.8; Proliferative response (Mus musculus [12]): 48.9
